Data published in ChEMBL document CHEMBL4808161, “Structure-Activity Relationship Study of Amidobenzimidazole Analogues Leading to Potent and Systemically Administrable Stimulator of Interferon Gene (STING) Agonists” (J Med Chem, 2021).

Experiments:
[1] = molecular target: T1, Stimulator of interferon genes protein (Homo sapiens, UniProt Q86WV6); experiment: Activation of human STING (139 to 379 residues) expressed in THP1-Blue ISG cells at 10 uM incubated for 24 hrs by quanti-blue SEAP reporter gene assay relative to control; format: cell-based; conditions: filed as activator
T1 sequence (Q86WV6 whole entry, the tested form may be a part): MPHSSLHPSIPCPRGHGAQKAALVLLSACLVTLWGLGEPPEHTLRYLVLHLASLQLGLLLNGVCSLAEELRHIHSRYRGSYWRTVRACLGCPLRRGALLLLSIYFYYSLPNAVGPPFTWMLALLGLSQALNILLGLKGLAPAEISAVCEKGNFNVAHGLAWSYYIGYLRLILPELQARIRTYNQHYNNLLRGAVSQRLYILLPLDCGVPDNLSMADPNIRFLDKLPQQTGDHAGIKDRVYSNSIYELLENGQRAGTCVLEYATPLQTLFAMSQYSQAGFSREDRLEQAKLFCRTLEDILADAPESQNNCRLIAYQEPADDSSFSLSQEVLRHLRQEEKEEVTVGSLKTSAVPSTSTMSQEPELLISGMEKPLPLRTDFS
Summary of the method: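 THP1-Blue-ISG cells (1 × 10⁵/well) treated for 24 h; single-concentration screen at 10 μM. SEAP ISG reporter in 20 μL supernatant read with QUANTI-Blue at 650 nm. Activation given as fold over control, averaging at least two experiments.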

[2] = molecular target: T2, Stimulator of interferon genes protein (Mus musculus) (UniProt Q3TBT3); experiment: Activation of mouse STING expressed in RAW-Lucia ISG cells at 50 uM incubated for 24 hrs by quanti-blue SEAP reporter gene assay relative to control; format: cell-based; conditions: filed as activator
T2 sequence (whole entry): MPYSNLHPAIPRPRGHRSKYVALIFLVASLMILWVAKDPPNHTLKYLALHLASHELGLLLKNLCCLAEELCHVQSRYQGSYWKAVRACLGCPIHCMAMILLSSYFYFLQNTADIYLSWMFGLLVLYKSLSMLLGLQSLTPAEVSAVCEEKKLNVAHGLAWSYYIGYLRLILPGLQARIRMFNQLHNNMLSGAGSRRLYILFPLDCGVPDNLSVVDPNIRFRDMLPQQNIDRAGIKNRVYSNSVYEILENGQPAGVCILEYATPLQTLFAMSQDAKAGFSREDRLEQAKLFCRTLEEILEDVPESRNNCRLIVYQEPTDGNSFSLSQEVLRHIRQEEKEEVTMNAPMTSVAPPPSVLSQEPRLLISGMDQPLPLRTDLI

[3] = molecular target: T1, Stimulator of interferon genes protein; experiment: Activation of human STING expressed in THP1-Dual cells incubated for 24 hrs by secreted luciferase reporter gene assay
[4] = molecular target: T3, Stimulator of interferon genes protein (Mus musculus, UniProt Q3TBT3); experiment: Activation of mouse STING expressed in RAW-Lucia ISG cells incubated for 24 hrs by secreted luciferase reporter gene assay
T3 sequence (Q3TBT3 whole entry): T2 sequence (whole entry)

[5] = molecular target: T2, Stimulator of interferon genes protein (Mus musculus); experiment: Activation of mouse STING expressed in RAW-Lucia ISG cells at 50 uM incubated for 24 hrs by QUANTI-Luc luciferase reporter gene assay relative to control; conditions: filed as activator
[6] = Solubility of the compound; format: physicochemical
[7] = molecular target: Voltage-gated inwardly rectifying potassium channel KCNH2 (Homo sapiens, UniProt Q12809); experiment: Inhibition of human ERG
Voltage-gated inwardly rectifying potassium channel KCNH2, sequence (Q12809 whole entry): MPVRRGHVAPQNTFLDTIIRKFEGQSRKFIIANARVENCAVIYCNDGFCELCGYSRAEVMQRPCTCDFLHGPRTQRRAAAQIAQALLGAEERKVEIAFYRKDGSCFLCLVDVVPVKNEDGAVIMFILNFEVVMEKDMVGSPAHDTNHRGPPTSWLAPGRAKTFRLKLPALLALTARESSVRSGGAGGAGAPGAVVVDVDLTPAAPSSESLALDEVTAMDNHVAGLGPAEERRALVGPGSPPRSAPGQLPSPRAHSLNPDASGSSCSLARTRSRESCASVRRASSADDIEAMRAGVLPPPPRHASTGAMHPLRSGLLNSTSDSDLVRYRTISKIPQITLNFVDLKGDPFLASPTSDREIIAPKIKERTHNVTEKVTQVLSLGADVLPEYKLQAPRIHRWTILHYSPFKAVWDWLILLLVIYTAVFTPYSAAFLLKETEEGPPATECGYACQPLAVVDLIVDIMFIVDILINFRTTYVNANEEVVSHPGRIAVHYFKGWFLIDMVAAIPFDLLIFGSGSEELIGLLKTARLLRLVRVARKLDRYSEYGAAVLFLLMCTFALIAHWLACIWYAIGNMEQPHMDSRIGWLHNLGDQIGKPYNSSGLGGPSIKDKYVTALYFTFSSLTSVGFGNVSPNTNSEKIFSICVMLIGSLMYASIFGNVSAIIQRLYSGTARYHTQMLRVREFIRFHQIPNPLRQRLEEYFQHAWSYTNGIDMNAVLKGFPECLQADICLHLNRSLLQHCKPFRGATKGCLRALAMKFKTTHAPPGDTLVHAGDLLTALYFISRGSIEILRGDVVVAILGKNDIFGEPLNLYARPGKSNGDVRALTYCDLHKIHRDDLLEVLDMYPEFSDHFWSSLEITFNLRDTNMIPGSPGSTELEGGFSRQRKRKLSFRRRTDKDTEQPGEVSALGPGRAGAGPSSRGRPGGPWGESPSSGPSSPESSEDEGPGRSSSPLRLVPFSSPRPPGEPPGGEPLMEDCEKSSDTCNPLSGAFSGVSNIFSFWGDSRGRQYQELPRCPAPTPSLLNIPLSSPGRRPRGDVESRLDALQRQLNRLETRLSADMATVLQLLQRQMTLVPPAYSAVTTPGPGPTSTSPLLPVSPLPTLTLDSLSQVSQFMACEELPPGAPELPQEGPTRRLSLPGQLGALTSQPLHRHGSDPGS

[8] = Half life in rat at 1 mg/kg, iv; format: ADME, organism-based; conditions: in vivo
[9] = AUClast in rat at 1 mg/kg, iv; format: ADME, organism-based; design: time 0 - last, route intravenous, dose 1 mg/kg; conditions: in vivo
[10] = Observed AUCinfinity in rat at 1 mg/kg, iv; format: ADME, organism-based; design: time infinity, route intravenous, dose 1 mg/kg; conditions: in vivo
[11] = Observed clearance in rat at 1 mg/kg, iv; format: ADME, organism-based; conditions: in vivo
[12] = Observed MRT infinity in rat at 1 mg/kg, iv; format: ADME, organism-based; conditions: in vivo
[13] = Observed volume of distribution at steady state in rat at 1 mg/kg, iv; format: ADME, organism-based; conditions: in vivo, read-out: Vdss

fold change (FC) [1]	fold change (FC) [2]	EC50 [3] [µM]	EC50 [4] [µM]	fold change (FC) [5]	Compound	further results
17	1.14	–	–	–	CCn1nc(C)cc1C(=O)/N=c1\[nH]c2cc(-c3ncn[nH]3)cc(OC)c2n1C/C=C/Cn1/c(=N/C(=O)c2cc(C)nn2CC)[nH]c2cc(C(N)=O)c3ccoc3c21	–
18.3	–	1.54	> 50	0.99	CCn1nc(C)cc1C(=O)/N=c1\[nH]c2cc(C3=NCCO3)cc(OC)c2n1C/C=C/Cn1/c(=N/C(=O)c2cc(C)nn2CC)[nH]c2cc(C(N)=O)cc(OCCCN3CCOCC3)c21	–
–	–	–	–	–	CCn1nc(C)cc1C(=O)/N=c1\[nH]c2cc(-c3ncn[nH]3)cc(OC)c2n1C/C=C/Cn1/c(=N/C(=O)c2cc(C)nn2CC)[nH]c2cc(C(N)=O)cc(OCCCN3CCOCC3)c21.Cl.Cl.Cl	solubility [6]: 71.3 mg/mL; IC50 [7]: > 40 µM
17	–	0.33	> 50	2.17	CCn1nc(C)cc1C(=O)/N=c1\[nH]c2cc(C(N)=O)cc(OC)c2n1C/C=C/Cn1/c(=N/C(=O)c2cc(C)nn2CC)[nH]c2cc(-c3ncn[nH]3)cc(OCCCN3CCOCC3)c21	–
17.3	–	0.79	> 50	1.18	CCn1nc(C)cc1C(=O)/N=c1\[nH]c2cc(C(N)=O)cc(OC)c2n1C/C=C/Cn1/c(=N/C(=O)c2cc(C)nn2CC)[nH]c2cc(-c3ncc[nH]3)cc(OCCCN3CCOCC3)c21	–
6.16	–	29.1	> 50	1.01	COC(=O)CCC(=O)c1nc2cc(C(N)=O)cc(OC)c2n1C/C=C/Cn1c(C(=O)CCC(=O)OC)nc2cc(C(N)=O)cc(OCCCN3CCOCC3)c21	–
1.28	1.2	–	–	–	CCn1nc(C)cc1C(=O)/N=c1\[nH]c2cc(-c3ncn[nH]3)cc(OC)c2n1CCCCn1/c(=N/C(=O)c2cc(C)nn2CC)[nH]c2cc(C(N)=O)cc(OCCCN3CCOCC3)c21	–
0.95	–	–	–	0.9	CCn1nc(C)cc1CCc1nc2cc(C(N)=O)cc(OC)c2n1C/C=C/Cn1c(CCc2cc(C)nn2CC)nc2cc(C(N)=O)cc(OCCCN3CCOCC3)c21	–
7.9	1.16	> 50	> 50	–	CCn1nc(C)cc1C(=O)/N=c1\[nH]c2cc(C#N)cc(OC)c2n1C/C=C/Cn1/c(=N/C(=O)c2cc(C)nn2CC)[nH]c2cc(C#N)cc(OCCCN3CCOCC3)c21	–
1.22	–	–	–	1.21	CCn1nc(C)cc1C(=O)/N=c1\[nH]c2cc(-c3ncc[nH]3)cc(OC)c2n1C/C=C/Cn1/c(=N/C(=O)c2cc(C)nn2CC)[nH]c2cc(-c3ncc[nH]3)cc(OCCCN3CCOCC3)c21	–
0.98	–	–	–	0.96	CCn1nc(C)cc1/C=C/c1nc2cc(C(N)=O)cc(OC)c2n1C/C=C/Cn1c(/C=C/c2cc(C)nn2CC)nc2cc(C(N)=O)cc(OCCCN3CCOCC3)c21	–
3.86	–	> 50	> 50	0.48	CCn1nc(C)cc1C(=O)/N=c1\[nH]c2cc(-c3ncn[nH]3)cc(OC)c2n1[C@H]1CC[C@H](n2/c(=N/C(=O)c3cc(C)nn3CC)[nH]c3cc(C(N)=O)cc(OCCCN4CCOCC4)c32)CC1	–
16.7	–	2.66	> 50	0.96	CCn1nc(C)cc1C(=O)/N=c1\[nH]c2cc(-c3ncn[nH]3)cc(OC)c2n1C/C=C/Cn1/c(=N/C(=O)c2cc(C)nn2CC)[nH]c2cc(C(N)=O)cc(OCCCO)c21	–
17.5	–	3.28	> 50	1.42	CCn1nc(C)cc1C(=O)/N=c1\[nH]c2cc(-c3ncc[nH]3)cc(OC)c2n1C/C=C/Cn1/c(=N/C(=O)c2cc(C)nn2CC)[nH]c2cc(C(N)=O)cc(OCCCN3CCOCC3)c21	–
11.1	–	26	> 50	1.34	CCn1nc(C)cc1C(=O)/N=c1\[nH]c2cc(-c3ncn[nH]3)cc(OC)c2n1C/C=C/Cn1/c(=N/C(=O)c2cc(C)nn2CC)[nH]c2cc(C#N)cc(OCCCN3CCOCC3)c21	–
1.14	0.59	–	–	–	CCn1nc(C)cc1C(=O)/N=c1\[nH]c2cc(-c3ncn[nH]3)cc(OC)c2n1[C@H]1CC[C@@H](n2/c(=N/C(=O)c3cc(C)nn3CC)[nH]c3cc(C(N)=O)cc(OCCCN4CCOCC4)c32)CC1	–
18.8	–	2.55	> 50	0.92	CCn1nc(C)cc1C(=O)/N=c1\[nH]c2cc(-c3nc(C)n[nH]3)cc(OC)c2n1C/C=C/Cn1/c(=N/C(=O)c2cc(C)nn2CC)[nH]c2cc(C(N)=O)cc(OCCCN3CCOCC3)c21	–
17.2	–	–	–	1.16	CCn1nc(C)cc1C(=O)/N=c1\[nH]c2cc(-c3cn(CCOCCOC)nn3)cc(OC)c2n1C/C=C/Cn1/c(=N/C(=O)c2cc(C)nn2CC)[nH]c2cc(C(N)=O)cc(OCCCN3CCOCC3)c21	–
0.83	0.9	–	–	–	CCn1nc(C)cc1C(=O)/N=c1\[nH]c2cc(C(N)=O)cc(OC)c2n1C/C=C/Cn1c(C(=O)CCC(=O)OC)nc2cc(C(N)=O)cc(OCCCN3CCOCC3)c21	–
–	–	–	–	–	CCn1nc(C)cc1C(=O)Nc1nc2cc(C(N)=O)cc(OC)c2n1C/C=C/Cn1c(NC(=O)c2cc(C)nn2CC)nc2cc(C(N)=O)cc(OCCCN3CCOCC3)c21 [listing 1 of 2 here]	half-life [8]: 68.4 min; AUC(0-t) [9]: 657 ng·h/mL; AUC(0-inf) [10]: 666 ng·h/mL; clearance [11]: 26 mL/min/kg; MRT inf [12]: 38 min; Vd [13]: 0.965 L/kg
9	1.4	–	–	–	COc1cc(C(N)=O)cc2nc(C(=O)CCC(=O)O)n(C/C=C/Cn3c(C(=O)CCC(=O)O)nc4cc(C(N)=O)cc(OCCCN5CCOCC5)c43)c12	–
0.86	0.93	–	–	–	CCn1nc(C)cc1C(=O)/N=c1\[nH]c2cc(C(N)=O)cc(OC)c2n1C/C=C/Cn1c(C(=O)CCC(=O)O)nc2cc(C(N)=O)cc(OCCCN3CCOCC3)c21	–
4.9	–	–	–	1.18	CCn1nc(C)cc1C(=O)/N=c1\[nH]c2cc(-c3ncn[nH]3)cc(OC)c2n1C/C=C/Cn1/c(=N/C(=O)c2cc(C)nn2CC)[nH]c2cc(-c3ncn[nH]3)cc(OCCCN3CCOCC3)c21	–
–	–	–	–	–	CCn1nc(C)cc1C(=O)Nc1nc2cc(C(N)=O)cc(OC)c2n1C/C=C/Cn1c(NC(=O)c2cc(C)nn2CC)nc2cc(C(N)=O)cc(OCCCN3CCOCC3)c21 [listing 2 of 2 here]	IC50 [7]: > 40 µM
13.4	–	1.02	> 50	1.07	CCn1nc(C)cc1C(=O)/N=c1\[nH]c2cc(C(N)=O)cc(OC)c2n1C/C=C/Cn1/c(=N/C(=O)c2cc(C)nn2CC)[nH]c2cc(C#N)cc(OCCCN3CCOCC3)c21	–
1.58	1.1	–	–	–	CCn1nc(C)cc1C(=O)/N=c1\[nH]c2cc(-c3ncn[nH]3)cc(OC)c2n1C/C=C/Cn1/c(=N/C(=O)c2cc(C)nn2CC)[nH]c2cc(C(N)=O)c3c(c21)OCCO3	–
